Experimental data collected from several papers.
Target: Vascular endothelial growth factor receptor 1 (FLT1, Homo sapiens, UniProt P17948)

Compound	assay	conditions	quantity	result
CN1CCN(C(=O)c2ccc(NC(=O)Nc3ccc(N(C)c4ccnc(Nc5ccc(CS(C)(=O)=O)cc5)n4)cc3)cc2)CC1	binding, competition with immobilised ligand	1 µM	remaining binding	0.4%
CCCCC(=O)Nc1ccc(-c2ccc3ncn(CCC)c(=O)c3c2)cn1	binding, competition with immobilised ligand	0.5 µM	remaining binding	98%
CC(C)S(=O)(=O)c1ccc2nccc(Nc3ccc4sc(C5CCCC5)nc4c3)c2c1	enzyme activity, inhibitor	1 µM	activity vs control	107%
O=C1C=C(Nc2ccc(OCc3cn(Cc4ccc(Cl)c(Cl)c4)nn3)cc2)C(=O)c2ccccc21	enzyme activity, inhibitor, radiometric	10 µM	inhibition	-38%
C=CC(=O)N1CCC[C@@H](n2nc(-c3ccc(Oc4ccccc4)cc3)c3c(N)ncnc32)C1	enzyme activity, inhibitor	1 µM	inhibition	33%
C[C@H]1CC[C@H](n2c3cnccc3c3cnc(Nc4ccc5c(n4)CCN(C(=O)CO)C5)nc32)CC1	cell-free assay, competition with immobilised ligand	1 µM	remaining binding	93%
CO[C@@H]1[C@H](N(C)C(=O)c2ccccc2)C[C@H]2O[C@]1(C)n1c3ccccc3c3c4c(c5c6ccccc6n2c5c31)C(=O)NC4	enzyme activity, inhibitor	1 µM	inhibition	57%
C1=C/COCc2cc(ccc2OCCN2CCCC2)Nc2nccc(n2)-c2cccc(c2)COC/1	binding	0.1 µM	remaining binding	64%
